What is called Ki is a dissociation constant, usually derived from enzyme kinetics or from competition with a known ligand. Lower therefore signals higher affinity. In general, Kd refers to the free concentration of one partner at which half of the binding sites on the other are occupied at equilibrium, for simple one-to-one binding. A high value points to lower affinity. As a reminder, the IC50 is the midpoint of a concentration-inhibition curve. By pKb is commonly meant −log10 of the Kb, conventionally taken in molar units.

Each structure is given as a SMILES string. A value given as a limit tells only on which side of the number the result lay.

Experiment [1] concerns the target T1, Histamine H4 receptor (Homo sapiens, UniProt Q9H3N8). Kind of experiment: Displacement of [3H]histamine from human histamine H4 receptor expressed in HEK cells. The class given is cell-based, HEK293. Summed up:
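Displacement of [3H]histamine from membranes of HEK cells transiently expressing human H4R, H3R or H1R. pKi given as mean ± SEM of at least three independent measurements; n = 2 where noted.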
A general note: In a radioligand displacement assay an active substance lowers the binding of a labelled ligand.

Experiment [2] has as its target T1, Histamine H4 receptor. Kind of experiment: Displacement of [3H]histamine from human histamine H4 receptor expressed in HEK cells by competitive kinetic analysis. Format: cell-based, HEK293.
Experiment [3] deals with T1, Histamine H4 receptor. Description: Antagonist activity at human histamine H4 receptor expressed in HEK cells assessed as inhibition of histamine-induced [35S]GTPgammaS binding. Format: functional, cell-based, HEK293. Particulars: for pKb: HEK293.
Experiment [4] concerns the target T2, Histamine H4 receptor (Mus musculus, UniProt Q91ZY2).
T2 sequence (Q91ZY2 whole entry): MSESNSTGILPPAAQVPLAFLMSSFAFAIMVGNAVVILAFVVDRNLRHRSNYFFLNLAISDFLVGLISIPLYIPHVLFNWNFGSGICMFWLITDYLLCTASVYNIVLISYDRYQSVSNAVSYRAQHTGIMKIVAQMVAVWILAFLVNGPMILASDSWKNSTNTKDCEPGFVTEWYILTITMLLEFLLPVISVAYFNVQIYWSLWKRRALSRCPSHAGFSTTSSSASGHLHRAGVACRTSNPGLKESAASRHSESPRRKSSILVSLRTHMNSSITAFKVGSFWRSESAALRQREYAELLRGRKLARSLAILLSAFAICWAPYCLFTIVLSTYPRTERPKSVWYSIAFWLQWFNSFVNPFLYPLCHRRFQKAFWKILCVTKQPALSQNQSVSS
Kind of experiment: Binding affinity to mouse histamine H4 receptor.

Experiment [5] concerns the target Histamine H4 receptor (Rattus norvegicus, UniProt Q91ZY1). Description: Binding affinity to rat histamine H4 receptor.
The target in a further experiment is Histamine H1 receptor (Homo sapiens, UniProt P35367). Kind of experiment: Displacement of [3H]histamine from human histamine H1 receptor expressed in HEK cells.
For experiment [6], the target named is Voltage-gated inwardly rectifying potassium channel KCNH2 (Homo sapiens, UniProt Q12809). Description: Displacement of [3H]astemizole from human ERG channel.
For the next experiment, the species on record is Homo sapiens. Description: Selectivity ratio of Ki for human histamine H3 receptor to Ki for human histamine H4 receptor.
A further experiment addresses Histamine H3 receptor (Homo sapiens, UniProt Q9Y5N1). Kind of experiment: Displacement of [3H]histamine from human histamine H3 receptor expressed in HEK cells. The class given is cell-based, HEK293.
For another experiment, the target named is Histamine H2 receptor (Homo sapiens, UniProt P25021). Description: Displacement of [3H]histamine from human histamine H2 receptor expressed in HEK cells.
Sequence of Histamine H2 receptor (P25021 whole entry): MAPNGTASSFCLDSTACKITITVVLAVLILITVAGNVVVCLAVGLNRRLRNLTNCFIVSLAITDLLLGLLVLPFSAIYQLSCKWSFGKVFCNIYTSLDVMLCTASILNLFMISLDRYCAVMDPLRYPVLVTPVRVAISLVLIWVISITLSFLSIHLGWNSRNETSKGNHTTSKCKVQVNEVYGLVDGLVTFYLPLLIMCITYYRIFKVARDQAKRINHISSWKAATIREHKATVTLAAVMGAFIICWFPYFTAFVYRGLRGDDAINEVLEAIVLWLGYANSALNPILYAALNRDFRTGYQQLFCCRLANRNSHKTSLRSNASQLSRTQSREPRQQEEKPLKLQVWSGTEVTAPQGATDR

Sequence of Histamine H1 receptor (P35367 whole entry): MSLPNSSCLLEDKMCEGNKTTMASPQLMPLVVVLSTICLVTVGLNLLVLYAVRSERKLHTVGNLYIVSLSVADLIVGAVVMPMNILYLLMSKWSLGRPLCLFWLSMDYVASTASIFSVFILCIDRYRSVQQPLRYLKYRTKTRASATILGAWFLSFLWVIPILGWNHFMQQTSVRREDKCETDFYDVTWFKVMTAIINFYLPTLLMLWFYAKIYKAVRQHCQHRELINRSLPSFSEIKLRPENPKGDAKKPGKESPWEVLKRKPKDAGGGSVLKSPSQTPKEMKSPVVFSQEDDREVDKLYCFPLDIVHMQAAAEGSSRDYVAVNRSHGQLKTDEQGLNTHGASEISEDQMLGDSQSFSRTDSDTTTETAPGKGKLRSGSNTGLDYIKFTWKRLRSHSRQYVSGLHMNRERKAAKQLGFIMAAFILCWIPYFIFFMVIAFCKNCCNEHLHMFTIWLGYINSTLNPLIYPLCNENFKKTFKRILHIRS
T1 sequence (Q9H3N8 whole entry): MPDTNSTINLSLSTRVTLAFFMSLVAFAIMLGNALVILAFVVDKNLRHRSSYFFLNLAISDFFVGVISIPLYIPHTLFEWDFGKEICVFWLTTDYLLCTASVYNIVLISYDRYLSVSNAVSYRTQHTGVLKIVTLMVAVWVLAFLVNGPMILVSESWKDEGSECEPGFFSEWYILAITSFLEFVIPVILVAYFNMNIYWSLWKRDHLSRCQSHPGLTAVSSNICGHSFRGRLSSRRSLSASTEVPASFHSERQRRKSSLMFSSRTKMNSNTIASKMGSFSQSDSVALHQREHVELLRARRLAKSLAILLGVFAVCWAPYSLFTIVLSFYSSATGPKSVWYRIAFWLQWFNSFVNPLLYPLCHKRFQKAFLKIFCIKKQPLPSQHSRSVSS
Sequence of Histamine H3 receptor (Q9Y5N1 whole entry): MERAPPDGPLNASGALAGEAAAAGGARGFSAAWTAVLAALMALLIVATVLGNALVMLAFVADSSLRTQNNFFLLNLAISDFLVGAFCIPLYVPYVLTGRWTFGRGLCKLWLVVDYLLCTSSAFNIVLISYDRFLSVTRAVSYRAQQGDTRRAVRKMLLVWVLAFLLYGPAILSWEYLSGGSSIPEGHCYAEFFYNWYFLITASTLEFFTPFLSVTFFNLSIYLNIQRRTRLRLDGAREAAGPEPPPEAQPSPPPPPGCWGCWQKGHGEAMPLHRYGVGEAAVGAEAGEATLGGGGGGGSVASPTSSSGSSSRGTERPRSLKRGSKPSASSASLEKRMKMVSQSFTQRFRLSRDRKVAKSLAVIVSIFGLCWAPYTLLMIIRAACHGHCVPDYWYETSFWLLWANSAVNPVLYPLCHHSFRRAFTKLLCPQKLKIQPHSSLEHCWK
Sequence of Histamine H4 receptor (Rattus norvegicus, UniProt Q91ZY1) (Q91ZY1 whole entry): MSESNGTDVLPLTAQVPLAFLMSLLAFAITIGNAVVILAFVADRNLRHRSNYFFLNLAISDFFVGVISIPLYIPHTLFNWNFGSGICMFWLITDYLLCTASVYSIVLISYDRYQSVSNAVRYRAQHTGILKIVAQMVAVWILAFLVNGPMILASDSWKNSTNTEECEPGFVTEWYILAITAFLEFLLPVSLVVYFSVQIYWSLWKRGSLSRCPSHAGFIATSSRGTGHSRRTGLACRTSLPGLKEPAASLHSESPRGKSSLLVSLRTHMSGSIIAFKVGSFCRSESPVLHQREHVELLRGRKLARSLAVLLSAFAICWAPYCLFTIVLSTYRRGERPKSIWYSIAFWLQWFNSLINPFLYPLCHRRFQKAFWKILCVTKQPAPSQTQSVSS
Sequence of Voltage-gated inwardly rectifying potassium channel KCNH2 (Q12809 whole entry): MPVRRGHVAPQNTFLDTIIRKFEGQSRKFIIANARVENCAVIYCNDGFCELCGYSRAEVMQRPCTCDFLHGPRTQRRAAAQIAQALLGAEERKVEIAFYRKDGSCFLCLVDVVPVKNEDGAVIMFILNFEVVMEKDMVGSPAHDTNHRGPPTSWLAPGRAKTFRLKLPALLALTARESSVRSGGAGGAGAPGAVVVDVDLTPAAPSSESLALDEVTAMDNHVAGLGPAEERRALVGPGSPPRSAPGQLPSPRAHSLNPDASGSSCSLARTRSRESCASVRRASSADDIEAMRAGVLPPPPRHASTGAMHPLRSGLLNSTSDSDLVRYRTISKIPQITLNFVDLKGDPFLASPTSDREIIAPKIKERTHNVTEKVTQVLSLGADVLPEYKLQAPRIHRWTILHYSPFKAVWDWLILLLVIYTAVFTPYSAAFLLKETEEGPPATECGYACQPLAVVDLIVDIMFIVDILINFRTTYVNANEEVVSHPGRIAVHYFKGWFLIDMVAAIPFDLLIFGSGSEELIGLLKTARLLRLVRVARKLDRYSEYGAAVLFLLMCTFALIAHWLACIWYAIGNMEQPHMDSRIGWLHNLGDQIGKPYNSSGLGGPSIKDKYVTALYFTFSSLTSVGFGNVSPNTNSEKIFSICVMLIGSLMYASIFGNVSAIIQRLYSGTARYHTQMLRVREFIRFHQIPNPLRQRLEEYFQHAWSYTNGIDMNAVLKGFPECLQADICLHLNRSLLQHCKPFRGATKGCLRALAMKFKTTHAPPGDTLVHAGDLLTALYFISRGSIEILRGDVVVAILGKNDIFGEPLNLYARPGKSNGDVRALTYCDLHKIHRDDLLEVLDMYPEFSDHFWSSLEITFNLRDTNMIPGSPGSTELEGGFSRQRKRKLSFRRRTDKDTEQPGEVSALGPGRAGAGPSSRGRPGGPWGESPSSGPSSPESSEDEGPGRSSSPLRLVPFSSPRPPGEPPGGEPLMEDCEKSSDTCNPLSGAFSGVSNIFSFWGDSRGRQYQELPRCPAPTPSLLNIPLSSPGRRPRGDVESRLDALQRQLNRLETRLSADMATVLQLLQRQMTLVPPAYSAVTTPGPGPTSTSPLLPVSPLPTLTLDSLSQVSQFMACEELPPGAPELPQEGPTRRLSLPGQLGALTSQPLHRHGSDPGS

At Histamine H4 receptor [1], `CN1CCN(c2nc(N)nc3ccccc23)CC1` had a Ki of 44.7 nM.
With `CNC1CN(c2nc(N)nc3cc(C4CC4)cnc23)C1`, the affinity on Histamine H4 receptor [2], expressed as Kd, was 13.5 nM. For the same molecule, on Histamine H4 receptor [3], the half-inhibitory concentration (IC50) is 70.8 nM. The pKb at Histamine H4 receptor [3] stood at 8.33. The Ki is 15.1 nM at Histamine H4 receptor [4]; 29.5 nM on Histamine H4 receptor [5]; 20900 nM at Histamine H1 receptor; above 100000 nM in [6]; 631 nM on Histamine H3 receptor; 5.25 nM on Histamine H4 receptor [1]. Further, the Ratio Ki in the experiment filed under Homo sapiens came out at 120.
As for `Nc1nc(N2CCNCC2)c2ccc(-c3ccco3)cc2n1`, on Histamine H4 receptor [2], the affinity, expressed as Kd, was 40.7 nM. The molecule also had a Ki on Histamine H4 receptor [1] of 15.1 nM.
Regarding `CN[C@@H]1CCN(c2nc(N)nc3cc(C4CC4)cnc23)C1`, the Ki was above 100000 nM in experiment [6], 1000 nM at Histamine H3 receptor and 10.2 nM on Histamine H4 receptor [1]. Moreover, the Ratio Ki in the experiment filed under Homo sapiens worked out at 98.
Turning to `CN[C@@H]1CCN(c2nc(N)nc3cc(C(C)C)cnc23)C1`, the Ratio Ki in the experiment filed under Homo sapiens came out at 12. In addition, the figures for the inhibition constant Ki at Histamine H3 receptor and on Histamine H4 receptor [1] were 145 nM and 12.3 nM, respectively.
For the molecule `Nc1nc(N2CCNCC2)c2ccc(C3CC3)cc2n1`, the Ki was 4680 nM in [6], 155 nM on Histamine H3 receptor and 11.5 nM at Histamine H4 receptor [1]. In the experiment listed under Homo sapiens, the Ratio Ki is 13.
For `CNC1CN(c2nc(N)nc3cc(C4CC4)ccc23)C1`, in that order: 3630 nM, 692 nM, 7.08 nM and 98.
Take `CCc1ccc2c(N3CC[C@@H](NC)C3)nc(N)nc2c1`: the Ki in experiment [6] is 2750 nM; at Histamine H3 receptor it was 603 nM; on Histamine H4 receptor [1] it was 17 nM. The Ratio Ki in the experiment listed under Homo sapiens was 56.
With `CN1CCN(c2nc(N)nc3cccnc23)CC1`, the affinity on Histamine H4 receptor [1], expressed as Ki, was 30.9 nM.
`CNC1CN(c2nc(N)nc3cc(C4CCCC4)cnc23)C1`: the equilibrium dissociation constant (Kd) on Histamine H4 receptor [2] was 10.2 nM. Further, the IC50 at Histamine H4 receptor [3] was 97.7 nM. Further, the pKb on Histamine H4 receptor [3] was determined as 8.2. The Ki is 19.5 nM at Histamine H4 receptor [4]; 27.5 nM at Histamine H4 receptor [5]; 2820 nM on Histamine H2 receptor; 16600 nM at Histamine H1 receptor; above 100000 nM in experiment [6]; 151 nM on Histamine H3 receptor. At Histamine H4 receptor [1], this molecule had a Ki of 6.46 nM. Besides, the Ratio Ki in the experiment filed under Homo sapiens is 23.
As for `CNC1CN(c2nc(N)nc3cc(C4CCCC4)ccc23)C1`, the results for the Ki (in experiment [6]; at Histamine H3 receptor; on Histamine H4 receptor [1]) were 832 nM, 158 nM and 3.39 nM, respectively. Further, in the experiment listed under Homo sapiens, the Ratio Ki was 47.
The molecule `CCc1cnc2c(N3CC[C@@H](NC)C3)nc(N)nc2c1` had a dissociation constant (Kd) on Histamine H4 receptor [2] of 21.4 nM. Besides, the IC50 on Histamine H4 receptor [3] is 126 nM. For the same molecule, the pKb on Histamine H4 receptor [3] amounted to 8.08. In addition, the Ki is 85.1 nM on Histamine H4 receptor [4]; 138 nM on Histamine H4 receptor [5]; 3160 nM at Histamine H2 receptor; 11200 nM on Histamine H1 receptor; 43700 nM in experiment [6]; 1510 nM on Histamine H3 receptor. On Histamine H4 receptor [1], this molecule had a Ki of 9.12 nM. The Ratio Ki in the experiment filed under Homo sapiens came out at 166.
As for `CCc1ccc2c(N3CCNCC3)nc(N)nc2c1`, the Ki in experiment [6] is 1510 nM; on Histamine H3 receptor, 219 nM; at Histamine H4 receptor [1] it was 14.8 nM. For the same molecule, in the experiment listed under Homo sapiens, the Ratio Ki was found to be 15.
As for `Nc1nc(N2CCNCC2)c2ccc(C3CCCC3)cc2n1`, the Ki was 3390 nM in experiment [6], 331 nM on Histamine H3 receptor and 12.3 nM at Histamine H4 receptor [1]. Further, the Ratio Ki in the experiment listed under Homo sapiens came to 27.
`CCc1cnc2c(N3CC(NC)C3)nc(N)nc2c1` showed a Kd at Histamine H4 receptor [2] of 8.51 nM. Moreover, the 50% inhibitory concentration (IC50) at Histamine H4 receptor [3] is 112 nM. Besides, at Histamine H4 receptor [3], the negative-log Kb (pKb) turned out to be 8.14. For the same molecule, the Ki is 50.1 nM at Histamine H4 receptor [4]; 70.8 nM on Histamine H4 receptor [5]; 14100 nM on Histamine H2 receptor; 33900 nM at Histamine H1 receptor; 34700 nM in experiment [6]; 776 nM on Histamine H3 receptor. This molecule also had a Ki on Histamine H4 receptor [1] of 10.7 nM. For the same molecule, the Ratio Ki in the experiment filed under Homo sapiens was found to be 72.
For the molecule `CN[C@@H]1CCN(c2nc(N)nc3cc(C4CC4)ccc23)C1`, the Ratio Ki in the experiment filed under Homo sapiens amounted to 8. Further, the inhibitory constant (Ki) on Histamine H3 receptor was 178 nM; at Histamine H4 receptor [1] it was 21.9 nM.
With `CCc1cnc2c(N3CCN(C)CC3)nc(N)nc2c1`, the Ki at Histamine H3 receptor was 214 nM; on Histamine H4 receptor [1], 9.33 nM.
Take `CCc1ccc2c(N3CC(NC)C3)nc(N)nc2c1`: the values for the Ki (in experiment [6]; on Histamine H3 receptor; on Histamine H4 receptor [1]) were 2450 nM, 617 nM and 11.2 nM, respectively. Besides, the Ratio Ki in the experiment filed under Homo sapiens is 89.
`CN[C@@H]1CCN(c2cc(NCC3CC3)nc(N)n2)C1` [ADRIFORANT] had a Kd on Histamine H4 receptor [2] of 25.1 nM. Moreover, at Histamine H4 receptor [3], the IC50 was 53.7 nM. Further, the negative logarithm of the Kb (pKb) at Histamine H4 receptor [3] worked out at 8.46. The Ki on Histamine H4 receptor [4] is 55 nM; on Histamine H4 receptor [5], 55 nM; in experiment [6], 3470 nM; at Histamine H3 receptor, 186 nM; on Histamine H4 receptor [1], 10.2 nM. Moreover, the Ratio Ki in the experiment filed under Homo sapiens stood at 22.
As to `CNC1CN(c2nc(N)nc3cc(C(C)(C)C)ccc23)C1`, the Ratio Ki in the experiment listed under Homo sapiens worked out at 32. The values for the Ki at Histamine H3 receptor and at Histamine H4 receptor [1] were 490 nM and 15.1 nM, respectively.
Regarding `CNC1CN(c2nc(N)nc3cc(C(C)C)cnc23)C1`, the Ki is 832 nM on Histamine H3 receptor and 25.1 nM at Histamine H4 receptor [1].
`CC(C)(C)c1ccc2c(N3CCNCC3)nc(N)nc2c1`: the Ratio Ki in the experiment filed under Homo sapiens turned out to be 24. Besides, the Ki is 851 nM on Histamine H3 receptor and 35.5 nM at Histamine H4 receptor [1].
`CNC1CN(c2nc(N)nc3cc(C#N)cnc23)C1`: the Ki is above 100000 nM in experiment [6], 9550 nM on Histamine H3 receptor and 53.7 nM at Histamine H4 receptor [1]. In addition, in the experiment filed under Homo sapiens, the Ratio Ki amounted to 186.

The values above are taken from ChEMBL document CHEMBL2375287, “A novel series of histamine H4 receptor antagonists based on the pyrido[3,2-d]pyrimidine scaffold: comparison of hERG binding and target residence time with PF-3893787” (Bioorg Med Chem Lett, 2013).
